How the values were obtained:
Format in all cases: functional
Rattus norvegicus [1] = assay: Hypolipidemic activity in 14 days high cholesterol diet fed Wistar albino rat hyperlipidemic model assessed as decrease in serum total cholesterol level at 20 mg/kg, po administered on day 8 to 14; design: scale not given: the % may be the effect or the level left
How it was run: (§1)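 Male Wistar rats (160–180 g), acclimatized one week, fed chow with 2% cholesterol and 1% cholic acid for 14 days. Oral dosing was 20 mg/kg in 0.5% CMC on days 8–14, with six rats per group. On day 14, after a 12 h fast, tail blood was drawn under ether. Serum was analysed by kit spectrophotometry. Results are % change versus vehicle-treated hyperlipidemic controls.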

Rattus norvegicus [2] = assay: Hypolipidemic activity in 14 days high cholesterol diet fed Wistar albino rat hyperlipidemic model assessed as decrease in serum triglyceride level at 20 mg/kg, po administered on day 8 to 14; design: scale not given: the % may be the effect or the level left; how it was run: as §1
Rattus norvegicus [3] = assay: Hypolipidemic activity in 14 days high cholesterol diet fed Wistar albino rat hyperlipidemic model assessed as increase in serum high density lipoprotein cholesterol level at 20 mg/kg, po administered on day 8 to 14; how it was run: as §1
Rattus norvegicus [4] = assay: Hypolipidemic activity in 14 days high cholesterol diet fed Wistar albino rat hyperlipidemic model assessed as decrease in serum low density lipoprotein cholesterol level at 20 mg/kg, po administered on day 8 to 14; design: scale not given: the % may be the effect or the level left
How it was run: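 HCD model in male Wistar rats (160–180 g) on chow plus 2% cholesterol and 1% cholic acid for 14 days. Oral dosing was 20 mg/kg in 0.5% carboxymethylcellulose from day 8 to 14, with groups of six. Rats were fasted 12 h on day 14, and tail blood was taken under mild ether anesthesia. Serum was separated by centrifugation at 3000 rpm for 10 min for lipoprotein cholesterol measurement.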

Rattus norvegicus [5] = assay: Ratio of serum LDL cholesterol to serum HDL cholesterol in 14 days high cholesterol diet fed Wistar albino rat at 20 mg/kg, po administered on day 8 to 14
Homo sapiens [6] = species: Homo sapiens; assay: Reduction of plasma triglyceride level in human; design: scale not given: the % may be the effect or the level left
Homo sapiens [7] = species: Homo sapiens; assay: Increase of plasma HDL cholesterol level in human

COc1ccc(NC(=O)C(C)(C)Oc2cccc(C)c2)cc1
Activity (Rattus norvegicus [1]): 23.24% | Activity (Rattus norvegicus [2]): 25.79% | Activity (Rattus norvegicus [3]): 15.28% | Activity (Rattus norvegicus [4]): 28.67% | Ratio (Rattus norvegicus [5]): 3.93

Cc1cccc(OC(C)(C)C(=O)N/N=C/c2ccccc2Cl)c1
Activity (Rattus norvegicus [1]): 0% | Activity (Rattus norvegicus [2]): -1.32% | Activity (Rattus norvegicus [3]): 14.6% | Activity (Rattus norvegicus [4]): 2.6% | Ratio (Rattus norvegicus [5]): 6

CC(C)(Oc1ccc(CCNC(=O)c2ccc(Cl)cc2)cc1)C(=O)O [BEZAFIBRATE]
Activity (Homo sapiens [6]): 30% | Activity (Homo sapiens [7]): 5%

COc1ccc(/C=N/NC(=O)C(C)(C)Oc2cccc(C)c2)cc1
Activity (Rattus norvegicus [2]): 9.03% | Activity (Rattus norvegicus [3]): 15.8% | Activity (Rattus norvegicus [4]): -9.39% | Ratio (Rattus norvegicus [5]): 5.41

Cc1cccc(OC(C)(C)C(=O)N/N=C/c2ccc([N+](=O)[O-])cc2)c1
Activity (Rattus norvegicus [1]): 0.29% | Activity (Rattus norvegicus [2]): -0.84% | Activity (Rattus norvegicus [3]): 9.12% | Activity (Rattus norvegicus [4]): 2.3% | Ratio (Rattus norvegicus [5]): 5.71

CC(C)OC(=O)C(C)(C)Oc1ccc(C(=O)c2ccc(Cl)cc2)cc1 [FENOFIBRATE]
Activity (Homo sapiens [6]): 30% | Activity (Homo sapiens [7]): 5%

C=CCNC(=S)NNC(=O)C(C)(C)Oc1cccc(C)c1
Activity (Rattus norvegicus [1]): -1.77% | Activity (Rattus norvegicus [2]): -1.61% | Activity (Rattus norvegicus [3]): 6.78% | Activity (Rattus norvegicus [4]): -1% | Ratio (Rattus norvegicus [5]): 6.02

CCNC(=S)NNC(=O)C(C)(C)Oc1cccc(C)c1
Activity (Rattus norvegicus [1]): -0.59% | Activity (Rattus norvegicus [2]): 5.44% | Activity (Rattus norvegicus [3]): 5.85% | Activity (Rattus norvegicus [4]): -1.16% | Ratio (Rattus norvegicus [5]): 6.08

CCOC(=O)c1ccc(NC(=O)C(C)(C)Oc2cccc(C)c2)cc1
Activity (Rattus norvegicus [1]): 2.65% | Activity (Rattus norvegicus [2]): 0.43% | Activity (Rattus norvegicus [3]): 15.04% | Activity (Rattus norvegicus [4]): 5.94% | Ratio (Rattus norvegicus [5]): 5.2

Cc1cccc(OC(C)(C)C(=O)O)c1
Activity (Rattus norvegicus [1]): 15.89% | Activity (Rattus norvegicus [2]): 17.98% | Activity (Rattus norvegicus [3]): 10.68% | Activity (Rattus norvegicus [4]): 19.56% | Ratio (Rattus norvegicus [5]): 4.62

CCOC(=O)C(C)(C)Oc1ccc(Cl)cc1 [CLOFIBRATE]
Activity (Homo sapiens [6]): 30% | Activity (Homo sapiens [7]): 5%

Cc1ccc(C)c(OCCCC(C)(C)C(=O)O)c1 [GEMFIBROZIL]
Activity (Rattus norvegicus [1]): 4.68% | Activity (Rattus norvegicus [2]): 22.23% | Activity (Rattus norvegicus [3]): 25.18% | Activity (Rattus norvegicus [4]): 5.35% | Ratio (Rattus norvegicus [5]): 4.81

Cc1cccc(OC(C)(C)C(=O)N/N=C/c2ccccc2)c1
Activity (Rattus norvegicus [1]): 4.12% | Activity (Rattus norvegicus [2]): 2.54% | Activity (Rattus norvegicus [3]): 18.47% | Activity (Rattus norvegicus [4]): 8.02% | Ratio (Rattus norvegicus [5]): 4.94

Cc1cccc(OC(C)(C)C(=O)NCCc2ccccc2)c1
Activity (Rattus norvegicus [1]): 12.95% | Activity (Rattus norvegicus [2]): 1.2% | Activity (Rattus norvegicus [3]): 22.45% | Activity (Rattus norvegicus [4]): 21.21% | Ratio (Rattus norvegicus [5]): 4.09

Reference: ChEMBL document CHEMBL1158379, “Design, synthesis and hypolipidemic activity of novel 2-(m-tolyloxy) isobutyric acid derivatives” (2009)
